Reference: ChEMBL document CHEMBL3286189, “Discovery and SAR studies of a novel class of cytotoxic 1,4-disubstituted piperidines via Ugi reaction” (Eur J Med Chem, 2014)

What was measured:
[1] = Anticancer activity against human BT549 cells; assay type: functional
In short: (§1)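 Values come from the NCI 60-cell-line human tumour panel, run on a single analog. Cytostatic and cytotoxic responses were read for each cell line across graded molar concentrations of that compound.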

MDA-MB-435 = experiment: Anticancer activity against human MDA-MB-435 cells; assay type: functional; in short: as §1
DU-145 = experiment: Anticancer activity against human DU145 cells; assay type: functional; in short: as §1
[2] = Anticancer activity against human OVCAR4 cells; assay type: functional; in short: as §1
KM12 = experiment: Anticancer activity against human KM12 cells; assay type: functional; in short: as §1
A549 = experiment: Anticancer activity against human A549/ATCC cells; assay type: functional; in short: as §1
HL-60 = experiment: Anticancer activity against human HL60 (TB) cells; assay type: functional
In short: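 Run within the broad NCI-60 human tumour cell line panel screen of the National Cancer Institute.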

CCRF-CEM [3] = experiment: Cytostatic activity against human CEM cells assessed as inhibition of cell proliferation after 72 hrs by coulter counting analysis; assay type: functional, cell-based; conditions: Homo sapiens, CCRF-CEM, 72 h
In short: (§2)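 Anti-proliferative screen in murine leukemia L1210, human T-lymphocyte CEM and human cervix carcinoma HeLa cultures. The value reported is the IC50, the concentration that inhibits cell proliferation by 50%.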

PC-3 = experiment: Anticancer activity against human PC3 cells; assay type: functional; in short: as §1
[4] = Anticancer activity against human MOLT4 cells; assay type: functional; in short: as §1
786-0 = experiment: Anticancer activity against human 786-0 cells; assay type: functional; in short: as §1
Malme-3M = experiment: Anticancer activity against human MALME-3M cells; assay type: functional; in short: as §1
CCRF-CEM [5] = experiment: Anticancer activity against human CCRF-CEM cells; assay type: functional; in short: as §1
SK-OV-3 = experiment: Anticancer activity against human SKOV3 cells; assay type: functional; in short: as §1
SNB-19 = experiment: Anticancer activity against human SNB19 cells; assay type: functional; in short: as §1
L1210 = experiment: Cytostatic activity against mouse L1210 cells assessed as inhibition of cell proliferation after 48 hrs by coulter counting analysis; assay type: functional, cell-based; conditions: Mus musculus, L1210, 48 h; in short: as §2
Huh-7 = experiment: Cytostatic activity against human HuH7 cells assessed as inhibition of cell proliferation after 96 hrs by coulter counting analysis; assay type: functional, cell-based; conditions: Huh-7, 96 h
In short: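 Anti-proliferative testing extended to human kidney Caki-1 and human liver Huh-7 tumour cells. The value reported is the IC50, the concentration that inhibits tumour cell growth by 50%.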

M14 = experiment: Anticancer activity against human M14 cells; assay type: functional; in short: as §1
TK-10 = experiment: Anticancer activity against human TK10 cells; assay type: functional; in short: as §1
[6] = read-out: pLC50 (the source's name) (converted)

CC(C)(C)OC(=O)N[C@@H](Cc1ccccc1)C(=O)N(Cc1ccccc1)C1(C(=O)NCc2ccccc2)CCN(Cc2ccccc2)CC1
GI50 ([1]; BT-549): 2.09 µM | CC50 ([1]; BT-549, read-out: pLC50 (the source's name) (converted)): > 100 µM | TGI ([1]; BT-549, read-out: pTGI (converted)): 7.94 µM | GI50 (MDA-MB-435): 3.02 µM | CC50 (MDA-MB-435; [6]): > 100 µM | TGI (MDA-MB-435; read-out: pTGI): > 100 µM | GI50 (DU-145): 5.37 µM | CC50 (DU-145; [6]): > 100 µM | TGI (DU-145; read-out: pTGI): > 100 µM | GI50 ([2]; OVCAR-4): 3.24 µM | CC50 ([2]; OVCAR-4, read-out: pLC50 (the source's name) (converted)): > 100 µM | TGI ([2]; OVCAR-4, read-out: pTGI): > 100 µM | GI50 (KM12): 4.17 µM | CC50 (KM12; [6]): > 100 µM | TGI (KM12; read-out: pTGI): > 100 µM | GI50 (A549): 3.89 µM | CC50 (A549; [6]): > 100 µM | TGI (A549; read-out: pTGI): > 100 µM | GI50 (HL-60): 2.51 µM | CC50 (HL-60; [6]): > 100 µM | TGI (HL-60; read-out: pTGI (converted)): 6.17 µM | IC50 (CCRF-CEM [3]): 4.4 µM | GI50 (PC-3): 2.45 µM | CC50 (PC-3; [6]): > 100 µM | TGI (PC-3; read-out: pTGI): > 100 µM | GI50 ([4]; MOLT-4): 1.82 µM | CC50 ([4]; MOLT-4, read-out: pLC50 (the source's name) (converted)): > 100 µM | TGI ([4]; MOLT-4, read-out: pTGI (converted)): 6.31 µM | GI50 (786-0): 3.02 µM | CC50 (786-0; [6]): > 100 µM | TGI (786-0; read-out: pTGI): 43.7 µM | GI50 (Malme-3M): 3.02 µM | CC50 (Malme-3M; [6]): > 100 µM | TGI (Malme-3M; read-out: pTGI (converted)): 10 µM | GI50 (CCRF-CEM [5]): 3.31 µM | CC50 (CCRF-CEM [5]; [6]): > 100 µM | TGI (CCRF-CEM [5]; read-out: pTGI): > 100 µM | GI50 (SK-OV-3): 3.02 µM | CC50 (SK-OV-3; [6]): > 100 µM | TGI (SK-OV-3; read-out: pTGI): > 100 µM | GI50 (SNB-19): 5.25 µM | CC50 (SNB-19; [6]): > 100 µM | TGI (SNB-19; read-out: pTGI): > 100 µM | IC50 (L1210): 3.5 µM | IC50 (Huh-7): 6.4 µM | GI50 (M14): 2.63 µM | CC50 (M14; [6]): > 100 µM | TGI (M14; read-out: pTGI (converted)): 44.7 µM | GI50 (TK-10): 3.16 µM | CC50 (TK-10; [6]): > 100 µM | TGI (TK-10; read-out: pTGI (converted)): 70.8 µM
